Assay results gathered from unrelated publications.
Each line is one published result; the experiments were not run side by side.
SLC6A2: Sodium-dependent noradrenaline transporter (SLC6A2, Homo sapiens, UniProt P23975)
MPO: Myeloperoxidase (MPO, Homo sapiens, UniProt P05164)
Oprk1: Kappa-type opioid receptor (Oprk1, Mus musculus, UniProt P33534)

| SMILES | target | read-out | action | technique | cells | concentration | inhibition [%] |
| --- | --- | --- | --- | --- | --- | --- | --- |
| CCOC(=O)[C@@]12C[C@@H]1[C@@H](n1cnc3c(NCCCCCc4ccccc4)nc(C#Cc4ccccc4)nc31)[C@H](O)[C@@H]2O | SLC6A2 | transporter uptake | inhibitor | radiometric | HEK293 | 10 µM | 1 |
| COc1ccc(C(=O)NC2CCCc3c2[nH]c2c(Cl)cccc32)cc1OC (stereo not shown) | Cysteinyl leukotriene receptor 1 (CYSLTR1, Homo sapiens, UniProt Q9Y271) | calcium signal | antagonist |  | HEK293 | 33 µM | ~41 |
| COc1ccc(Cl)cc1-c1cc(=O)[nH]c(=S)n1CC(N)=O | MPO | enzyme activity | inhibitor | fluorescence |  | 15 µM | 98.2 |
| O=c1c(O[C@@H]2O[C@H](CO)[C@H](O)[C@H](O)[C@H]2O)c(-c2ccc(O)c(O)c2)oc2cc(O)cc(O)c12 | srtA (Staphylococcus aureus, UniProt Q2FV99) | enzyme activity | inhibitor | FRET |  | 120 µM | 79.1 |
| CC(C)[C@H](CN1CCc2ccccc2C1)NC(=O)c1ccc([N+](=O)[O-])s1 | Oprk1 | ligand displacement |  | radioligand |  | 10 µM | 64.5 |
| N#CC[C@@]12C[C@@H]1[C@@H](n1cnc3c(Nc4ccccc4)nc(I)nc31)[C@H](O)[C@@H]2O | SLC6A2 | ligand displacement |  | radioligand |  | 10 µM | 20 |
| CC(C)[C@@H](CN1CCc2ccccc2C1)NC(=O)c1cccc(-c2ccccc2)c1 | Oprk1 | ligand displacement |  | radioligand |  | 10 µM | 66 |
| NC/C(=C\F)COc1cccc(Cn2c(=S)[nH]c(=O)c3[nH]cnc32)c1 | MPO | enzyme activity | inhibitor | fluorescence |  | 0.3704 µM | 98.6 |
| CC(C)[C@@H](CN1CCc2ccccc2C1)NC(=O)c1c(Cl)cncc1Cl | Oprk1 | ligand displacement |  | radioligand |  | 10 µM | 70.9 |
| Cc1cc(O)c(-c2ccc([C@@H](C)CN(C)C)cc2)c2c1[nH]c(=O)c1sccc12 | Serine/threonine-protein kinase WNK4 (WNK4, Homo sapiens, UniProt Q96J92) | enzyme activity | inhibitor |  |  | 0.1 µM | 1.12 |
| CC(C)[C@@H](CN1CCc2ccccc2C1)NC(=O)c1cccc(-c2cccnc2)c1 | Oprk1 | ligand displacement |  | radioligand |  | 10 µM | 74.3 |
| CCOC(=O)[C@@]12C[C@@H]1[C@@H](n1cnc3c(NCCCCCCc4ccccc4)nc(I)nc31)[C@H](O)[C@@H]2O | SLC6A2 | ligand displacement |  | radioligand |  | 10 µM | 52 |
| Cc1cc(F)cc2c(CCC(=O)N[C@@H]3C(=O)NC[C@H]3O)c(-c3ccc(F)cc3)[nH]c12 | Neuronal acetylcholine receptor; alpha3/beta4 (Homo sapiens, UniProt P30926+P32297) | cell-free assay |  |  |  | 10 µM | -4 |
| N#CC[C@@]12C[C@@H]1[C@@H](n1cnc3c(Nc4ccccc4)nc(C#Cc4ccc(Cl)s4)nc31)[C@H](O)[C@@H]2O | SLC6A2 | ligand displacement |  | radioligand |  | 10 µM | 37 |
| CC(C)[C@H](CN1CCc2ccccc2C1)NC(=O)C=Cc1ccccc1 | Oprk1 | ligand displacement |  | radioligand |  | 10 µM | 55.7 |
| CCOC(=O)[C@@]12C[C@@H]1[C@@H](n1cnc3c(NCc4cccc(Cl)c4)nc(C#Cc4ccc(Cl)s4)nc31)[C@H](O)[C@@H]2O | SLC6A2 | ligand displacement |  | radioligand |  | 10 µM | 78 |
| CC(C)[C@H](CN1CCc2ccccc2C1)NC(=O)c1ccc(F)cc1 | Oprk1 | ligand displacement |  | radioligand |  | 10 µM | 88.7 |
| CCOC(=O)[C@@]12C[C@@H]1[C@@H](n1cnc3c(NCCO)nc(C#Cc4ccc(Cl)s4)nc31)[C@H](O)[C@@H]2O | SLC6A2 | ligand displacement |  | radioligand |  | 10 µM | 15 |
| CC(C)OCCn1c(=S)[nH]c(=O)c2[nH]ccc21 | MPO | enzyme activity | inhibitor | fluorescence |  | 0.3704 µM | 96.2 |
